Active and inactive are the calls of the source. No cut-off for these calls is given here.
Experiments:
[1] = Selectivity index, ratio of HC50 for human erythrocytes to MIC for Escherichia coli MTCC 443; type: toxicity; conditions: read-out: Selectivity Index
[2] = system: Staphylococcus aureus; assay: Antibiofilm activity against Staphylococcus aureus ATCC 33591 assessed as reduction in biofilm biomass at 16 to 64 ug/ml incubated for 24 hrs followed by plating on agar plate for 24 hrs by crystal violet staining assay relative to control; type: functional
Outline: (§1)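 Coverslip biofilms grown 24 h at 37 °C in nutrient broth with 1% glucose and 1% NaCl, then treated with compound for 24 h. PBS-washed and air-dried, stained with 0.1% w/v crystal violet for 5-10 min, washed, stain recovered in 95% ethanol, OD 522 nm read. Two experiments, mean with standard deviation.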

[3] = system: Pseudomonas aeruginosa; assay: Antibacterial activity against Pseudomonas aeruginosa MTCC 424 after 24 hrs by tecan plate reader analysis; type: functional; conditions: MTCC 424, 24 h
Outline: (§2)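 Broth microdilution MIC. Glycerol stocks grown on MacConkey agar 24 h at 37 °C, then a single colony in nutrient broth 6 h to mid-log (~10⁸ CFU/mL). Cells diluted to 10⁵ CFU/mL in Mueller Hinton broth and added to two-fold compound dilutions. Incubated 24 h at 37 °C, OD600 read. Triplicate wells, experiment run twice.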

[4] = system: A549; assay: Cytotoxicity against human A549 cells after 24 hrs by alamar blue assay; type: cell-based; conditions: A549, 24 h
Outline: (§3)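 About 10⁴ cells/well in DMEM with 10% FBS. Medium replaced with two-fold compound dilutions and incubated 24 h at 37 °C, 5% CO₂. Alamar Blue added for a further 4 h, absorbance 570 nm (600 nm reference). Viability normalized to untreated and 0.1% Triton-X wells. Triplicates; sigmoidal fit gives the 50% viability concentration.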

[5] = system: Escherichia coli; assay: Antibacterial activity against Escherichia coli MTCC 443 after 24 hrs by tecan plate reader analysis; type: functional; conditions: MTCC 443, 24 h; outline: as §2
[6] = system: Staphylococcus aureus; assay: Antibacterial activity against Staphylococcus aureus ATCC 33591 using compound preincubated with human 50% plasma for 3 hrs and measured after 24 hrs by tecan-plate reader analysis; type: functional
Outline: (§4)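 Compound mixed 1:1 with human plasma, human serum or mouse liver homogenate (50%) and held 3 h at 37 °C. Saline and PBS incubations served as controls. Mixtures two-fold diluted (saline for plasma/serum, PBS for homogenate), then MRSA ATCC33591 (~10⁵ CFU/mL in MHB) added.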

[7] = Hemolytic activity in human erythrocytes after 1 hr; type: ADME, cell-based, Erythrocyte
Outline: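 Heparinized donor blood. Erythrocytes washed three times in PBS and resuspended to 5 vol%, then mixed 3:1 with compound serially diluted in water. Incubated 1 h at 37 °C and centrifuged. Supernatant A540 read; % hemolysis relative to water and 0.1 vol% Triton-X controls.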

[8] = system: A549; assay: Cytotoxicity against human A549 cells up to 128 ug/ml after 24 hrs by alamar blue assay; type: cell-based; conditions: a549, 24 h; outline: as §3
[9] = system: Staphylococcus aureus; assay: Bactericidal activity against metabolically inactive stationary phase methicillin-resistant Staphylococcus aureus ATCC 33591 assessed as log reduction in bacterial colony forming units at 32 ug/ml incubated for 6 hrs followed by plating on agar plate for 24 hrs by visual counting analysis; type: functional
[10] = system: Staphylococcus aureus; assay: Ratio of MIC for Staphylococcus aureus ATCC 33591 using compound preincubated with mouse 50% liver homogenate for 3 hrs to MIC for Staphylococcus aureus ATCC 33591 using non-treated compound; type: functional, organism-based; outline: as §4
[11] = system: Staphylococcus aureus; assay: Antibiofilm activity against Staphylococcus aureus ATCC 33591 assessed as bacterial cell viability by measuring log reduction in bacterial colony forming units at 16 ug/ml incubated for 24 hrs followed by plating on agar plate for 24 hrs; type: functional
Outline: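 Mid-log MRSA diluted to 10⁵ CFU/mL in nutrient broth with 1% glucose and 1% NaCl. Biofilms grown on glass coverslips 24 h at 37 °C, static. PBS-washed biofilms treated with compound in biofilm medium 24 h at 37 °C, static; medium-only control. Cells detached with trypsin-EDTA (1:4 in saline) for 15 min, ten-fold diluted, plated on NB agar 24 h; viable counts compared with untreated.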

[12] = system: Staphylococcus aureus; assay: Bactericidal activity against metabolically inactive stationary phase of methicillin-resistant Staphylococcus aureus ATCC 33591 assessed as bacterial killing at 32 ug/ml incubated for 6 hrs followed by plating on agar plate for 24 hrs by visual counting analysis relative to control; type: functional
[13] = system: Staphylococcus aureus; assay: Induction of membrane depolarization in Staphylococcus aureus R3545 assessed as increase in fluorescence intensity measured upto 28 mins by DiSC3 staining based fluorescence spectroscopic technique; type: functional, organism-based
Outline: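 Mid-log MRSA washed in 5 mM HEPES pH 7.4 and resuspended in 1:1:1 HEPES (5 mM), glucose (5 mM) and KCl (100 mM). Loaded with DiSC3(5) at 2 µM final, 30 min in the dark. Baseline fluorescence (ex 622/em 670 nm) read 4 min, compound added, monitored to 28 min. Water control; triplicates averaged.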

[14] = Ratio of EC50 for human A549 cells to MIC for vancomycin-resistant Staphylococcus aureus clinical isolate 2; type: toxicity
[15] = Ratio of EC50 for dog MDCK cells to MIC for vancomycin-resistant Staphylococcus aureus clinical isolate 2; type: toxicity
[16] = system: Staphylococcus aureus; assay: Bactericidal activity against planktonic phase of methicillin-resistant Staphylococcus aureus R3545 assessed as log reduction in bacterial colony forming units at 16 ug/ml incubated for 6 hrs followed by plating on agar plate for 24 hrs by time-kill kinetic assay; type: functional
Outline: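 Time-kill: 6 h mid-log culture diluted to 10⁵ CFU/mL in MHB, incubated at 37 °C with compound at […]; 0.9% saline control. Aliquots at 1, 2, 4, 6, 8 and 12 h ten-fold diluted in saline, plated on NB agar 24 h at 37 °C; colonies counted, log scale.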

[17] = system: Staphylococcus aureus; assay: Antibacterial activity against methicillin-resistant Staphylococcus aureus R3890 clinical isolate after 24 hrs by tecan plate reader analysis; type: functional; conditions: R3890, 24 h
Outline: (§5)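 Colony grown 24 h on NB agar at 37 °C, then 6 h in nutrient broth to mid-log (10⁸ CFU/mL by drop plating), diluted to 10⁵ CFU/mL in Mueller Hinton broth; added 9:1 to two-fold serial compound dilutions in MHB. Incubated 24 h, 37 °C; OD600 read. Triplicate per concentration, experiment run twice; MIC taken from the range of triplicate OD values.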

[18] = system: Staphylococcus aureus; assay: Antibacterial activity against vancomycin-resistant Staphylococcus aureus clinical isolate 4 after 24 hrs by tecan plate reader analysis; type: functional; conditions: clinical isolate 4, 24 h; outline: as §5
[19] = system: Staphylococcus aureus; assay: Antibacterial activity against Staphylococcus aureus ATCC 33591 assessed as increase in dead cells by measuring bright red fluorescence intensity at 32 ug/ml after 2 hrs by SYTO-9/propidium iodide staining based fluorescence microscopy analysis; type: functional, organism-based
Outline: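 Mid-log cells (~10⁸ CFU/mL) pelleted and resuspended in 0.9% saline. Treated with 32 µg/mL compound for 2 h at 37 °C, pelleted and resuspended in saline. Stained with SYTO9 (3 µM) plus PI (15 µM) for 15 min in the dark, unbound dye removed, then imaged by fluorescence microscopy at 100×.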

[20] = system: Staphylococcus aureus; assay: Antibiofilm activity against Staphylococcus aureus R3545 assessed as reduction in biofilm biomass at 16 to 64 ug/ml incubated for 24 hrs followed by plating on agar plate for 24 hrs by crystal violet staining assay relative to control; type: functional; outline: as §1

Question: With `CCCCCCNC(=O)C[N+](C)(CCO)CCCCCCCCCCCC[N+](C)(CCO)CC(=O)NCCCCCC.O=C([O-])C(F)(F)F.O=C([O-])C(F)(F)F` (stereo not given) as the compound, how does the selectivity ratio [1] read?
Answer: 288

Question: What about the “inhibition (INH)” value [2] of the same compound?
Answer: 60%

Question: And the MIC [3]?
Answer: 128 µg/mL

Question: And the EC50 [4]?
Answer: 194 µg/mL

Question: And the MIC [5]?
Answer: 2 µg/mL

Question: What about the MIC [6] of the same compound?
Answer: 4 µg/mL

Question: And the HC50 at 1 h [7]?
Answer: 577 µg/mL

Question: What about the Activity [8] of the same compound?
Answer: Non-Toxic

Question: And the Activity [9]?
Answer: 2.05 log10CFU/ml

Question: And the Ratio [10]?
Answer: 2

Question: And the Activity [11]?
Answer: >4 log10CFU/ml

Question: And the Activity [12]?
Answer: >99%

Question: What about the Activity [13] of the same compound?
Answer: Dose-dependent effect

Question: And the selectivity ratio [14]?
Answer: 94 to 97

Question: What about the selectivity ratio [15] of the same compound?
Answer: 94 to 97

Question: What about the Activity [16] of the same compound?
Answer: >2 log10CFU/ml

Question: What about the MIC [17] of the same compound?
Answer: 2 µg/mL

Question: And the MIC [18]?
Answer: 2 µg/mL

Question: And the Activity [19]?
Answer: Active

Question: And the “inhibition (INH)” value [20]?
Answer: 80%

— ChEMBL document CHEMBL4373680, “Small antibacterial molecules highly active against drug-resistant Staphylococcus aureus” (Medchemcomm, 2019)
